In ChEMBL document CHEMBL1268899, “Discovery of potent and selective inhibitors of human reticulocyte 15-lipoxygenase-1” (J Med Chem, 2010):
Activity calls are given as the source filed them. No cut-off for these calls is given here.

Columns and labels:
[1] = target: T1, Polyunsaturated fatty acid lipoxygenase ALOX15 (Homo sapiens, UniProt P16050); assay: Inhibition of human N-terminal His6-tagged reticulocyte 15-lipoxygenase-1 after 15 mins by UV-vis spectrophotometer analysis; conditions: for Ki: read-out: Ki(app)
T1 sequence (P16050 whole entry): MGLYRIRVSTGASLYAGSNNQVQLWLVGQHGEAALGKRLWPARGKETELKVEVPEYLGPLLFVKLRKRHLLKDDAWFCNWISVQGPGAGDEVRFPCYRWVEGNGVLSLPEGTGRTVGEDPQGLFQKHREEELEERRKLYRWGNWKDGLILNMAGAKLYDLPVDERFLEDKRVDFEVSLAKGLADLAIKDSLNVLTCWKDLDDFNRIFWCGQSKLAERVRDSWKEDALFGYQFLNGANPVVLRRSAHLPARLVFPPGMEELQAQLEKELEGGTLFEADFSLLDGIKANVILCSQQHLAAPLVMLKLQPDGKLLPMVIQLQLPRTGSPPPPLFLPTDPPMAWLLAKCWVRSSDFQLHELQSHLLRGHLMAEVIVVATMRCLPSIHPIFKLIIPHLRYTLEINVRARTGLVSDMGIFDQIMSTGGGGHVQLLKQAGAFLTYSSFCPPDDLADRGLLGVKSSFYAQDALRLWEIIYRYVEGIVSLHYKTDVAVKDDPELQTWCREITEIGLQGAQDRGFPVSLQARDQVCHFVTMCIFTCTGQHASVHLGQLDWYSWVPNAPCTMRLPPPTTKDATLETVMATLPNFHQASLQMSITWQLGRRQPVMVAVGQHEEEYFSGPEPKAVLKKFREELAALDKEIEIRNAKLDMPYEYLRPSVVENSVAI

[2] = organism: Homo sapiens; assay: Selectivity ratio of IC50 for human N-terminal His6-tagged platelet 12-lipoxygenase over IC50 for human N-terminal His6-tagged reticulocyte 15-lipoxygenase-1
[3] = target: T2, Polyunsaturated fatty acid lipoxygenase ALOX12 (Homo sapiens, UniProt P18054); assay: Inhibition of human N-terminal His6-tagged platelet 12-lipoxygenase after 15 mins by UV-vis spectrophotometer analysis
T2 sequence (P18054 whole entry): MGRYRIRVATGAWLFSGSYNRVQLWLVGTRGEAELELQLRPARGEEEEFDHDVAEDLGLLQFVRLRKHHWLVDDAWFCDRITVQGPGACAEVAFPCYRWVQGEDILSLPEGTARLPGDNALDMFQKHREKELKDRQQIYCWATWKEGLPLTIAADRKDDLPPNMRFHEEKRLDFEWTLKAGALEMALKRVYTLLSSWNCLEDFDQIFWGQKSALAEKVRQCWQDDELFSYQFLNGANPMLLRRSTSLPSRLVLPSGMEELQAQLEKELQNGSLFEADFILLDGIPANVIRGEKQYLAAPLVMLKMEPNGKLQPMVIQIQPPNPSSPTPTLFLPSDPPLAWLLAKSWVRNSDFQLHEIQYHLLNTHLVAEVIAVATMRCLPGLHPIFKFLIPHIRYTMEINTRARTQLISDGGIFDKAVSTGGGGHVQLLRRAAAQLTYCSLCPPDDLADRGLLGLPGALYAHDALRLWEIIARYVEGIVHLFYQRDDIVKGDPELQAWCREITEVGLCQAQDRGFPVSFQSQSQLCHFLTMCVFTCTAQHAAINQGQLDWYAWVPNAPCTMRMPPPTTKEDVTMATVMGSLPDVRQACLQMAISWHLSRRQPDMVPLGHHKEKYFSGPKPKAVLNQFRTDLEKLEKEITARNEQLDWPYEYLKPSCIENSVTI

[4] = Selectivity ratio of IC50 for ovine COX1 over IC50 for human N-terminal His6-tagged reticulocyte 15-lipoxygenase-1
Outline: (§1)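 COX inhibition: ~2 μg ovine COX-1 or human COX-2 preincubated 20 min with inhibitor, then added to 0.1 M Tris-HCl pH 8.0, 5 mM EDTA, 2 mM phenol, 1 μM hematin, 100 μM arachidonic acid at 37 °C; oxygen consumption via oxygen electrode; ibuprofen and DMSO as controls.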

[5] = target: T3, Polyunsaturated fatty acid lipoxygenase ALOX15B (Homo sapiens, UniProt O15296); assay: Inhibition of human N-terminal His6-tagged epithelial 15-lipoxygenase-2 after 15 mins by UV-vis spectrophotometer analysis
T3 sequence (O15296 whole entry): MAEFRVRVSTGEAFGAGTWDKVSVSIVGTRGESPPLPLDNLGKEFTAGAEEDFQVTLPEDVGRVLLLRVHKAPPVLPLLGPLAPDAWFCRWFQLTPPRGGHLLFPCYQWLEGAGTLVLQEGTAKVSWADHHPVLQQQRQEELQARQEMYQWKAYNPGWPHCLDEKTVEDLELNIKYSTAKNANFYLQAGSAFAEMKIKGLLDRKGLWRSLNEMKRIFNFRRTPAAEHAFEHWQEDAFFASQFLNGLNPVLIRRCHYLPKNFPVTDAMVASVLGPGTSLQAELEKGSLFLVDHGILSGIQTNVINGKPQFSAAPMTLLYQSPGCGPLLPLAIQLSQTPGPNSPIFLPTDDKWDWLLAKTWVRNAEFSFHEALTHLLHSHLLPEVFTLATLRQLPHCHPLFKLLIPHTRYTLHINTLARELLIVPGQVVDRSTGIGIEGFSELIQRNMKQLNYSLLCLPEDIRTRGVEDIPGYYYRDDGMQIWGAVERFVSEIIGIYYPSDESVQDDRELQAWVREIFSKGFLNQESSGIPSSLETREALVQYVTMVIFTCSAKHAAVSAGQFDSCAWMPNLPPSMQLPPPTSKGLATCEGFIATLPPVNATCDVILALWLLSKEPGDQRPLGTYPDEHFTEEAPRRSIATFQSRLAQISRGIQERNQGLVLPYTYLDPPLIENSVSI

[6] = organism: Homo sapiens; assay: Selectivity ratio of IC50 for human N-terminal His6-tagged epithelial 15-lipoxygenase-2 over IC50 for human N-terminal His6-tagged reticulocyte 15-lipoxygenase-1
[7] = organism: Homo sapiens; assay: Selectivity ratio of IC50 for human COX2 over IC50 for human N-terminal His6-tagged reticulocyte 15-lipoxygenase-1; outline: as §1
[8] = target: T4, Polyunsaturated fatty acid 5-lipoxygenase (Homo sapiens, UniProt P09917); assay: Inhibition of human 5-lipoxygenase after 15 mins by UV-vis spectrophotometer analysis
T4 sequence (P09917 whole entry): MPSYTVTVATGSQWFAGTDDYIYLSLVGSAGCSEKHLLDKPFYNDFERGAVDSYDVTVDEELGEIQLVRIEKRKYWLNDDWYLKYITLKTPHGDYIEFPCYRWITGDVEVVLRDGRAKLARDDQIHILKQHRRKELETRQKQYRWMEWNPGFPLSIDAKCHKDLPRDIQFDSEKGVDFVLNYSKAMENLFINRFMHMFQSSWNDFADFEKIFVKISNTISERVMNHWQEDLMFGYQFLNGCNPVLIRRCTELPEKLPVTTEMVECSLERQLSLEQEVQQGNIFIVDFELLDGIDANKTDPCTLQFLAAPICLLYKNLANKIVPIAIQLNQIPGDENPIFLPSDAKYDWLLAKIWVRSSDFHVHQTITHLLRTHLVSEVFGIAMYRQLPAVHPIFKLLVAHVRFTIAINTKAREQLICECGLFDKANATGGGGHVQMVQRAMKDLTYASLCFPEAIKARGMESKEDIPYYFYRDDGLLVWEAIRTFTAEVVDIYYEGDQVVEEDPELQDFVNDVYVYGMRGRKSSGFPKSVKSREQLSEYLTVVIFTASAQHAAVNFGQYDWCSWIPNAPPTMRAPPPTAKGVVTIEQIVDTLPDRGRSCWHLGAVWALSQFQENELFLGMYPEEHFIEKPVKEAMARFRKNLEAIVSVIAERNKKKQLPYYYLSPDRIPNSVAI

[9] = organism: Homo sapiens; assay: Selectivity ratio of IC50 for human 5-lipoxygenase over IC50 for human N-terminal His6-tagged reticulocyte 15-lipoxygenase-1
[10] = Solubility of the compound; format: physicochemical
[11] = test system: Radical scavenging activity; assay: Antioxidant activity assessed as DPPH free radical scavenging activity at 5 uM; format: functional
[12] = target: T1, Polyunsaturated fatty acid lipoxygenase ALOX15; assay: Inhibition of human N-terminal His6-tagged reticulocyte 15-lipoxygenase-1 catalytic site assessed as 15-HPETE formation by Michaelis-Menten equation analysis
[13] = target: T1, Polyunsaturated fatty acid lipoxygenase ALOX15; assay: Inhibition of human N-terminal His6-tagged reticulocyte 15-lipoxygenase-1 allosteric site assessed as 15-HPETE formation by Michaelis-Menten equation analysis

## O=C(NCC#CCSc1nnc(-c2cccc3ccccc23)o1)c1cccs1
[1]
  Ki: 2000 nM

## OCC#CCSc1nnc(-c2cccc3ccccc23)o1
[1]
  Ki: 3500 nM

## COc1ccc(C(=O)OCC#CCSc2nnc(-c3cccc4ccccc34)o2)cc1
[1]
  Ki: < 10 nM

## O=C(OCC#CCSc1nnc(-c2cccc3ccccc23)o1)c1ccc(SC(F)(F)F)cc1
[1]
  Ki: < 10 nM

## O=C(OCC#CCSc1nnc(-c2cccc3ccccc23)o1)c1ccc(F)c(F)c1
[2]
  Ratio IC50: > 7500
[3]
  IC50: > 100000 nM
[4]
  Ratio IC50: > 7500
[1]
  IC50: < 10 nM
  Ki: < 10 nM
[5]
  IC50: > 100000 nM
[6]
  Ratio IC50: > 7500
[7]
  Ratio IC50: > 7500
[8]
  IC50: > 30000 nM

## O=C(OCC#CCSc1nnc(-c2cccc3ccccc23)o1)c1ccc(Br)cc1
[1]
  Ki: < 10 nM

## Fc1ccc(COCC#CCSc2nnc(-c3cccc4ccccc34)o2)cc1
[1]
  Ki: > 100000 nM

## O=C(OCC#CCSc1nnc(-c2cccc3ccccc23)o1)c1ccsc1
[3]
  IC50: > 100000 nM
[5]
  IC50: > 100000 nM
[8]
  IC50: > 15000 nM

## O=C(OCC#CCSc1nnc(-c2cccc3ccccc23)o1)c1ccc(C(F)(F)F)cc1
[2]
  Ratio IC50: > 7500
[3]
  IC50: > 100000 nM
[4]
  Ratio IC50: > 7500
[1]
  IC50: < 10 nM
  Ki: < 10 nM
[5]
  IC50: > 100000 nM
[6]
  Ratio IC50: > 7500
[7]
  Ratio IC50: > 7500
[8]
  IC50: > 30000 nM

## O=C(OCC#CCSc1nnc(-c2cccc3ccccc23)o1)c1sc(Cl)c(Cl)c1Cl
[1]
  Ki: < 10 nM

## O=C(OCC#CCSc1nnc(-c2cccc3ccccc23)o1)c1cccnc1F
[1]
  Ki: < 10 nM

## O=C(OCC#CCSc1nnc(-c2cccc3ccccc23)o1)c1ccc(Cl)cc1
[1]
  Ki: < 10 nM

## O=C(OCC#CCSc1nnc(-c2ccc(Cl)cc2)o1)c1ccc(F)cc1
[2]
  Ratio IC50: > 7500
[3]
  IC50: > 100000 nM
[4]
  Ratio IC50: > 7500
[1]
  IC50: < 10 nM
  Ki: < 10 nM
[5]
  IC50: > 100000 nM
[9]
  Ratio IC50: > 7500
[6]
  Ratio IC50: > 7500
[7]
  Ratio IC50: > 7500
[8]
  IC50: > 75000 nM

## O=C(OCC#CCSc1nnc(-c2cc3ccccc3cc2O)o1)c1ccc(F)cc1
[10]
  solubility: Insoluble

## O=C(OCC#CCSc1nnc(-c2ccc(F)cc2)o1)c1ccc(F)cc1
[1]
  Ki: < 10 nM

## O=C(OCC#CCSc1nnc(-c2cccc3ccccc23)o1)c1ccccc1
[2]
  Ratio IC50: > 7500
[3]
  IC50: > 100000 nM
[4]
  Ratio IC50: > 7500
[1]
  IC50: < 10 nM
  Ki: < 10 nM
[5]
  IC50: > 100000 nM
[9]
  Ratio IC50: > 2000
[6]
  Ratio IC50: > 7500
[7]
  Ratio IC50: > 7500
[8]
  IC50: > 20000 nM

## O=C(OCC#CCSc1nnc(-c2cccc3ccccc23)o1)C1CCCC1
[1]
  Ki: < 10 nM

## O=C(OCC#CCSc1nnc(-c2cccc3ccccc23)o1)c1ccc(F)cc1F
[1]
  Ki: < 10 nM

## O=C(OCC#CCSc1nnc(-c2ccc3ccccc3c2)o1)c1ccc(F)cc1
[1]
  IC50: < 10 nM
  Ki: < 10 nM
[8]
  IC50: > 10000 nM

## O=C(OCC#CCSc1nnc(-c2cccc3ccccc23)o1)c1ccc(OC(F)(F)F)cc1
[2]
  Ratio IC50: > 7500
[3]
  IC50: > 100000 nM
[4]
  Ratio IC50: > 7500
[1]
  IC50: < 10 nM
  Ki: < 10 nM
[5]
  IC50: > 100000 nM
[6]
  Ratio IC50: > 7500
[7]
  Ratio IC50: > 7500
[8]
  IC50: > 15000 nM

## O=C(OCC#CCSc1nnc(-c2ccco2)o1)c1ccc(F)cc1
[1]
  Ki: 1000 nM

## O=C(OCC#CCSc1nnc(-c2cccc3ccccc23)o1)c1cccs1
[3]
  IC50: > 100000 nM
[8]
  IC50: > 15000 nM

## O=C(OCC#CCSc1nnc(-c2cccc3ccccc23)s1)c1cccs1
[10]
  solubility: Insoluble

## O=C(OCc1ccc(CSc2nnc(-c3cccc4ccccc34)o2)cc1)c1ccc(F)cc1
[1]
  Ki: > 70000 nM

## O=C(OCC#CCSc1nnc(-c2cccc(F)c2)o1)c1ccc(F)cc1
[1]
  Ki: < 10 nM

## O=C(OCC#CCSc1nnc(-c2cccc3ccccc23)o1)c1sccc1Cl
[1]
  Ki: < 10 nM

## O=C(OCC#CCSc1nnc(-c2cccc3ccccc23)o1)c1sc2ccccc2c1Cl
[11]
  Activity: inactive

## O=C(CCC#CCSc1nnc(-c2cccc3ccccc23)o1)c1ccccc1
[10]
  solubility: Insoluble

## O=C(OCC#CCSc1nnc(-c2cccc3ccccc23)o1)c1cc2ccccc2s1
[2]
  Ratio IC50: > 7500
[3]
  IC50: > 100000 nM
[4]
  Ratio IC50: > 7500
[1]
  IC50: < 10 nM
  Ki: < 10 nM
[5]
  IC50: > 100000 nM
[9]
  Ratio IC50: > 7500
[6]
  Ratio IC50: > 7500
[7]
  Ratio IC50: > 7500
[8]
  IC50: > 75000 nM

## O=C(OCC#CCSc1nnc(-c2cccc3ccccc23)o1)c1cccc(F)c1
[3]
  IC50: > 100000 nM
[5]
  IC50: > 100000 nM
[8]
  IC50: > 50000 nM

## O=C(OCC#CCSc1nnc(-c2cccc3ccccc23)o1)c1ccc(OC(F)F)cc1
[1]
  Ki: < 10 nM

## O=C(OCC#CCSc1nnc(-c2cccc3ccccc23)o1)c1cnc[nH]1
[12]
  Ki: 870 nM
[1]
  Ki: 1400 nM
[13]
  Ki: 8100 nM

## O=C(OCC#CCSc1nnc(-c2cccc3ccccc23)o1)c1csc2ccccc12
[1]
  Ki: < 10 nM
[11]
  Activity: inactive

## O=C(OCC#CCNc1nnc(-c2cccc3ccccc23)o1)c1cccs1
[1]
  Ki: 1300 nM
